Measurements reported in ChEMBL document CHEMBL3098117, “Identification and optimization of an aminoalcohol-carbazole series with antimalarial properties” (ACS Med Chem Lett, 2013).
Calls of active or inactive are those of the source. The rule behind the calls is not given here.

Assays:
Plasmodium berghei [1] = test: Antimalarial activity against Plasmodium berghei ANKA expressing GFP infected in po dosed NMRI mouse assessed as reduction in parasitemia administered qd for 4 days measured at 24 hrs after last dose; format: functional
Summary of the method: (§1)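 P. berghei-infected mice dosed orally once daily on days 0–3, first dose 4 h postinfection, at 3, 10, 30 and 100 mg/kg/day. Red blood cell parasitemia and plasma exposure measured on day 4, 24 h after last dose; ED50 derived from dose-response; survival then monitored for 26 further days as mean survival days.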

Plasmodium falciparum [2] = test: Antimalarial activity against chloroquine, pyrimethamine, sulfadoxine, quinine and mefloquine-sensitive Plasmodium falciparum D6; format: functional, organism-based
Salmonella typhimurium [3] = test: Mutagenic activity in Salmonella typhimurium by Ames test; format: toxicity, organism-based; conditions: salmonella enterica subsp. enterica serovar typhimurium
[4] = Terminal half life in NMRI mouse at 5 mg/kg, po by LC-MS/MS analysis; format: ADME, organism-based; set-up: dose 5 mg/kg, route oral; conditions: in vivo, read-out: beta t1/2 (converted)
[5] = biological target: Voltage-dependent L-type calcium channel subunit alpha-1C (Homo sapiens, UniProt Q13936); test: Inhibition of human Cav1.2 channel
Salmonella typhimurium [6] = test: Mutagenic activity in Salmonella typhimurium by Ames test under metabolic conditions; format: toxicity, organism-based; conditions: salmonella enterica subsp. enterica serovar typhimurium
[7] = AUC in NMRI mouse at 1 mg/kg, iv and 5 mg/kg, po by LC-MS/MS analysis; format: ADME, organism-based; conditions: plasma
[8] = Volume of distribution at steady state in NMRI mouse at 1 mg/kg, iv by LC-MS/MS analysis; format: ADME, organism-based; set-up: dose 1 mg/kg, route intravenous; conditions: in vivo, read-out: Vdss
Cytochrome P450 3A4 = Cytochrome P450 3A4 (Homo sapiens, UniProt P08684); test: Inhibition of human recombinant CYP3A4 expressed in baculovirus-infected insect cells preincubated for 15 mins followed by substrate addition measured after 30 mins by luminescence assay; format: ADME; conditions: recombinant enzyme, 0.5 h
Chain of Cytochrome P450 3A4 (P08684 whole entry): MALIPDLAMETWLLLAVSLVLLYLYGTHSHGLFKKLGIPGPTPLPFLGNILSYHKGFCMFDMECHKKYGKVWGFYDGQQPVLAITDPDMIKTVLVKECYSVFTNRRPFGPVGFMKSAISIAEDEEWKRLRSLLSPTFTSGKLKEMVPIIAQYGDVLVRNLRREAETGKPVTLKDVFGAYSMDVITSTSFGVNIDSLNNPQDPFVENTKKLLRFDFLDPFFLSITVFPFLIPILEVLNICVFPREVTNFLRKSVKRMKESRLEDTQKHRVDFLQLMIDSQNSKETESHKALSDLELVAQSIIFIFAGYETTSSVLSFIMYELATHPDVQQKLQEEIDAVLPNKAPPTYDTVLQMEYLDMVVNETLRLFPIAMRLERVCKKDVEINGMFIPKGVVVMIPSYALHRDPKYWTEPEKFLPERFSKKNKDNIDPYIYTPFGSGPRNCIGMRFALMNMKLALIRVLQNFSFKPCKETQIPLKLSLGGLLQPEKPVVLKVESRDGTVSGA

Plasmodium falciparum [9] = test: Antimalarial activity against chloroquine, pyrimethamine, quinine-resistant Plasmodium falciparum V1S; format: functional; conditions: VS/1
[10] = Genotoxicity in micronucleus (unknown origin)
[11] = Oral bioavailability in NMRI mouse at 5 mg/kg by LC-MS/MS analysis; format: ADME, organism-based; conditions: in vivo
[12] = biological target: T1, A-type voltage-gated potassium channel KCND3 (Homo sapiens, UniProt Q9UK17); test: Inhibition of Kv4.3 channel (unknown origin)
T1 sequence (Q9UK17 whole entry): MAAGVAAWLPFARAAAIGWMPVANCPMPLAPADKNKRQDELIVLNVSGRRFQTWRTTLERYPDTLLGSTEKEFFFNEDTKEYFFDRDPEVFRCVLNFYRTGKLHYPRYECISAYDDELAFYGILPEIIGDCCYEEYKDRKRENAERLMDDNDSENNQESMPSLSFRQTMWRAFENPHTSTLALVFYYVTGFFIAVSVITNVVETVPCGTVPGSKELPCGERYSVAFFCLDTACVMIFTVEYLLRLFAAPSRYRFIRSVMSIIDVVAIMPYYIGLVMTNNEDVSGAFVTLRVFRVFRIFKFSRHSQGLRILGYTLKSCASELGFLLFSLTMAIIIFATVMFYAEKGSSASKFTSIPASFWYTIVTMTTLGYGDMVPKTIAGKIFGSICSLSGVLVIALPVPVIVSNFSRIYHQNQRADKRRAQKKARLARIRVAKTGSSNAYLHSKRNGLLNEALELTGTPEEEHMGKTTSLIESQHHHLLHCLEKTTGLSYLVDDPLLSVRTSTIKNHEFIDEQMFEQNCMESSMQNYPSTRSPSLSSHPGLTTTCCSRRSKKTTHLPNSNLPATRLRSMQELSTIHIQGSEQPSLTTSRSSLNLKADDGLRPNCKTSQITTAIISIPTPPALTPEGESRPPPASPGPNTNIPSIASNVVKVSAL

[13] = biological target: Sodium channel protein type 5 subunit alpha (Homo sapiens, UniProt Q14524); test: Inhibition of human Nav1.5 channel
Chain of Sodium channel protein type 5 subunit alpha (Q14524 whole entry): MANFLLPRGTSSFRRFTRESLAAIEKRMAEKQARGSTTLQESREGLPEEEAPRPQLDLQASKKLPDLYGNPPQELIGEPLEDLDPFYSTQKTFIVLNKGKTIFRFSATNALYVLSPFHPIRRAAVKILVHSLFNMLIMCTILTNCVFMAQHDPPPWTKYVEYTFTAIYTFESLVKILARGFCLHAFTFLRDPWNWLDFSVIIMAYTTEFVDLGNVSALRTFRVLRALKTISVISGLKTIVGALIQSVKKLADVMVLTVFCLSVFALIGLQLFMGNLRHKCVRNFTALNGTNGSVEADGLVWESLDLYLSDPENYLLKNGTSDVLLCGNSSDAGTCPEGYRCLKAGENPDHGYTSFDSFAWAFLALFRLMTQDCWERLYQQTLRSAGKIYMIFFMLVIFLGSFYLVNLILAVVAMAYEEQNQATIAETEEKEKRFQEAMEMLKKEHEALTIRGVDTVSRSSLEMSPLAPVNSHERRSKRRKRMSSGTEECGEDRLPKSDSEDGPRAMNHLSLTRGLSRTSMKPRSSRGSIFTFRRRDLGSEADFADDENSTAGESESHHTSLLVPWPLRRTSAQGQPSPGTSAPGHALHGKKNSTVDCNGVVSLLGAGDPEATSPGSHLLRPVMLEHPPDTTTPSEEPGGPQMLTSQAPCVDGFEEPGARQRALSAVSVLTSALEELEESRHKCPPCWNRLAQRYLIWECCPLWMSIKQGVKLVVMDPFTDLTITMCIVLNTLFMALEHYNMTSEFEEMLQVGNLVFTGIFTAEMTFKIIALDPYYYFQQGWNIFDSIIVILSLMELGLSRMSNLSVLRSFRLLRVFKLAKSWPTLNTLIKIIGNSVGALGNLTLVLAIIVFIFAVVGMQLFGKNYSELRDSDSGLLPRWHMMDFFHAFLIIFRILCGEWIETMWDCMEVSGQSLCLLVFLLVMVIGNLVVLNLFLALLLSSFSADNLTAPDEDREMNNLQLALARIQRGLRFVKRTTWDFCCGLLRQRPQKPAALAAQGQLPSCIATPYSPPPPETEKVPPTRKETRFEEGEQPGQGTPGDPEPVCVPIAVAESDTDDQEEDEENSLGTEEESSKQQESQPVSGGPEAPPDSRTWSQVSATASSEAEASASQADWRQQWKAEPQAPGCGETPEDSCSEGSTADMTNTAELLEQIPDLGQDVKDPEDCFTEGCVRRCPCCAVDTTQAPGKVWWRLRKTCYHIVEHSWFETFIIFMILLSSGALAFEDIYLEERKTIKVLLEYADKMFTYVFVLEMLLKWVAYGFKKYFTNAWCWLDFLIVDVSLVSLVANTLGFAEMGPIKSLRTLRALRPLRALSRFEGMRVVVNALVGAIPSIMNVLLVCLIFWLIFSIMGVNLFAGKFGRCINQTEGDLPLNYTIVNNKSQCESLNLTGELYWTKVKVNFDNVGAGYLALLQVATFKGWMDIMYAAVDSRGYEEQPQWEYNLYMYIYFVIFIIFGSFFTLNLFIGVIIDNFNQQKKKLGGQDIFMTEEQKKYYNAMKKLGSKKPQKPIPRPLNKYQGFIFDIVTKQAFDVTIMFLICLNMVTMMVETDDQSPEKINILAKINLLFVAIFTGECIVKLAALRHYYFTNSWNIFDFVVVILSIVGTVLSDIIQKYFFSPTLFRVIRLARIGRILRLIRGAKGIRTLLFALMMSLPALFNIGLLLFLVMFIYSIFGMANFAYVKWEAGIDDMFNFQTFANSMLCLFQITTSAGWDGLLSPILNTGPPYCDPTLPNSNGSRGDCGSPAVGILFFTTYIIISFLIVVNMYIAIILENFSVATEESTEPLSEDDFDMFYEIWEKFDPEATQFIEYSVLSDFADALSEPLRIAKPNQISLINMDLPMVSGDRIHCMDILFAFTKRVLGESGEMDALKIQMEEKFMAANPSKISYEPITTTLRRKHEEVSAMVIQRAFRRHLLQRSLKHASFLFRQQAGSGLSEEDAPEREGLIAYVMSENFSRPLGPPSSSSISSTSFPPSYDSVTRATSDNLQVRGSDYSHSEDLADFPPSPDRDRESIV

Plasmodium falciparum [14] = test: Antimalarial activity against chloroquine and pyrimethamine-resistant Plasmodium falciparum K1; format: functional, organism-based
Summary of the method: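 P. falciparum cultured with test drug in human red blood cells for 3 days. Growth read out as hypoxanthine incorporation.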

Plasmodium berghei [15] = test: Antimalarial activity against Plasmodium berghei ANKA expressing GFP infected in NMRI mouse assessed as reduction in parasitemia at 10 mg/kg/day, po qd for 4 days measured at 24 hrs after last dose relative to control; format: functional; set-up: scale not given: the % may be the effect or the level left; summary of the method: as §1
Cytochrome P450 2C8 = biological target: T2, Cytochrome P450 2C8 (Homo sapiens, UniProt P10632); test: Inhibition of human recombinant CYP2C8 expressed in baculovirus-infected insect cells preincubated for 15 mins followed by substrate addition measured after 30 mins by luminescence assay; format: ADME; conditions: recombinant enzyme, 0.5 h
T2 sequence (P10632 whole entry): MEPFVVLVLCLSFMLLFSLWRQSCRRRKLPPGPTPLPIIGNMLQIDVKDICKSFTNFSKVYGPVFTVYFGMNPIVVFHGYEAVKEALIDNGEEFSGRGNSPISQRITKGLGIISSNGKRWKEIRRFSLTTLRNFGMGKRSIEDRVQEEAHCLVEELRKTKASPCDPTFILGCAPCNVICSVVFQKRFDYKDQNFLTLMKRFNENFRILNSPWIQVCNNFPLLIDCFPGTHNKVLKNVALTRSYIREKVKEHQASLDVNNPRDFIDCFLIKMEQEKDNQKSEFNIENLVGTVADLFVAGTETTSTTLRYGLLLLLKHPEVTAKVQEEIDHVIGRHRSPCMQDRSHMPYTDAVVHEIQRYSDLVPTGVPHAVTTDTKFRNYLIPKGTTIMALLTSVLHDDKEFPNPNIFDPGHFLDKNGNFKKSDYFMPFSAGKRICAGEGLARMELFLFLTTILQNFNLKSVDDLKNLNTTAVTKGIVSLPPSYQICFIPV

Cytochrome P450 2C19 = Cytochrome P450 2C19 (Homo sapiens, UniProt P33261); test: Inhibition of human recombinant CYP2C19 expressed in baculovirus-infected insect cells preincubated for 15 mins followed by substrate addition measured after 30 mins by luminescence assay; format: ADME; conditions: recombinant enzyme, 0.5 h
Chain of Cytochrome P450 2C19 (P33261 whole entry): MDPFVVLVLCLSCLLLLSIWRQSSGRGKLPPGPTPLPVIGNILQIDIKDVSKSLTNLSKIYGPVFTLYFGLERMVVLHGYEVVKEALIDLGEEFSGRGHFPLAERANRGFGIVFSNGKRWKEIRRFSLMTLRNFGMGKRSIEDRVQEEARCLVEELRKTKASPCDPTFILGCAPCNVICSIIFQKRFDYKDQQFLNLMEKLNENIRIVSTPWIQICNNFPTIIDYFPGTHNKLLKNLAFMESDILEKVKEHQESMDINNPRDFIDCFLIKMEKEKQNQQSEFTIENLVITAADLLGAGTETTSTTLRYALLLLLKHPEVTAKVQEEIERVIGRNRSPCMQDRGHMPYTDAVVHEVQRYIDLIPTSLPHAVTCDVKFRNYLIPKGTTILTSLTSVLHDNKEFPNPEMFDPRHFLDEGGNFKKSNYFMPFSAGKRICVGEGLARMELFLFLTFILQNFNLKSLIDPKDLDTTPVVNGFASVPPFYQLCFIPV

[16] = biological target: Potassium voltage-gated channel subfamily A member 5 (Homo sapiens) (UniProt P22460); test: Inhibition of human Kv1.5 channel
Chain of Potassium voltage-gated channel subfamily A member 5 (Homo sapiens) (P22460 whole entry): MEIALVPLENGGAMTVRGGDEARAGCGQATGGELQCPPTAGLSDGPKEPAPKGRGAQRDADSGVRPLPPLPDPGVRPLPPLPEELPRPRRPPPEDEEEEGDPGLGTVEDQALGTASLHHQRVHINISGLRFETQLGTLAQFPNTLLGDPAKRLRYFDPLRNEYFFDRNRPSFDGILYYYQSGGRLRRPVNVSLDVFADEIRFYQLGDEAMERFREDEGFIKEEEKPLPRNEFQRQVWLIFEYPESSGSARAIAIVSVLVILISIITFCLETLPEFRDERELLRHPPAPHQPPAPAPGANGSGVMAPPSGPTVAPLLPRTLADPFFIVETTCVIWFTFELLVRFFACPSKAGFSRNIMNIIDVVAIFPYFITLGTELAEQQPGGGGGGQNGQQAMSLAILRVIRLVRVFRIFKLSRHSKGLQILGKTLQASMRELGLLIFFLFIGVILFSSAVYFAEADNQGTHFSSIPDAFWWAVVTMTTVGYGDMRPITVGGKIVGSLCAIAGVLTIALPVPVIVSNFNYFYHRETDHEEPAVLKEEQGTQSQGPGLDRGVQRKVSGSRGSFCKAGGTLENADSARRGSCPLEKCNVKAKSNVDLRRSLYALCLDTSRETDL

Cytochrome P450 2C9 = Cytochrome P450 2C9 (Homo sapiens, UniProt P11712); test: Inhibition of human recombinant CYP2C9 expressed in baculovirus-infected insect cells preincubated for 15 mins followed by substrate addition measured after 30 mins by luminescence assay; format: ADME; conditions: recombinant enzyme, 0.5 h
Chain of Cytochrome P450 2C9 (P11712 whole entry): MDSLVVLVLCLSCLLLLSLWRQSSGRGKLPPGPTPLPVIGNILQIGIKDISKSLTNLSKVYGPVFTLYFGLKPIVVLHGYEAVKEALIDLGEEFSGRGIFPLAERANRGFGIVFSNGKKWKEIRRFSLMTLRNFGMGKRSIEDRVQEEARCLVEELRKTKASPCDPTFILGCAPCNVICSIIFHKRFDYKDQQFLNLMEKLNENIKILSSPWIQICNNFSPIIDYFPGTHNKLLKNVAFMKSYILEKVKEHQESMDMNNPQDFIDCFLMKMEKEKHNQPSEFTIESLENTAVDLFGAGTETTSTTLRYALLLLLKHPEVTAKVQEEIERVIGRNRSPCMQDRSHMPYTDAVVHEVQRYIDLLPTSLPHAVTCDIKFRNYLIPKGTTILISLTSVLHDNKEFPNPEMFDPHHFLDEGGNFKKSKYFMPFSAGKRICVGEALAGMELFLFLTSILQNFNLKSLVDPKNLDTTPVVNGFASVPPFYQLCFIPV

Plasmodium falciparum [17] = test: Antimalarial activity against mefloquine-resistant Plasmodium falciparum TM91C235; format: functional, organism-based
Plasmodium falciparum [18] = test: Antimalarial activity against Plasmodium falciparum K1 infected in human RBC after 72 hrs by hypoxanthine incorporation assay in presence of serum albumin; format: functional, organism-based; conditions: K1, 72 h
Summary of the method: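 Mixture of drug, human red blood cells and P. falciparum incubated 3 days (72 h) with serum albumin present; growth read as hypoxanthine incorporation.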

[19] = Genotoxicity in micronucleus (unknown origin) under metabolic conditions; format: ADME
Plasmodium berghei [20] = test: Antimalarial activity against Plasmodium berghei ANKA expressing GFP infected in NMRI mouse assessed as effect on mouse survival at 10 mg/kg/day, po qd for 4 days measured at 24 hrs after last dose; format: functional, organism-based; summary of the method: as §1
[21] = Cmax in NMRI mouse at 1 mg/kg, iv and 5 mg/kg, po by LC-MS/MS analysis; format: ADME, organism-based; conditions: in vivo

OC(CNC1CCCCC1)Cn1c2ccc(Br)cc2c2cc(Br)ccc21 (racemic)
Activity (Plasmodium berghei [1]): Dose dependent effect
ED50 (Plasmodium berghei [1]): 11.4 mg/kg/day
Activity (Plasmodium falciparum [2]): Active
Activity (Salmonella typhimurium [3]): Non-toxic
half-life [4]: 15 h
inhibition (INH) [5]: Not Active
Activity (Salmonella typhimurium [6]): Non-toxic
AUC [7]: 3750 ng·h/mL
Vd [8]: 13 L/kg
inhibition (INH) (Cytochrome P450 3A4): Active
Activity (Plasmodium falciparum [9]): Active
Activity [10]: Non-toxic
bioavailability [11]: 50%
inhibition (INH) [12]: Not Active
inhibition (INH) [13]: Not Active
Activity (Plasmodium falciparum [14]): Active
Activity (Plasmodium berghei [15]): 38%
inhibition (INH) (Cytochrome P450 2C8): Active
inhibition (INH) (Cytochrome P450 2C19): Active
inhibition [16]: inactive
inhibition (INH) (Cytochrome P450 2C9): Active
Activity (Plasmodium falciparum [17]): Active
IC50 (Plasmodium falciparum [18]): 9 nM
Activity [19]: Non-toxic
Activity (Plasmodium berghei [20]): inactive
Cmax [21]: 158 ng/mL
